Source: ChEMBL document CHEMBL3407440, “Monocarbonyl analogs of curcumin inhibit growth of antibiotic sensitive and resistant strains of Mycobacterium tuberculosis” (Eur J Med Chem, 2015)
pIC50: −log10 of the molar value. Activity calls are given as the source filed them. No cut-off for these calls is given here.

Experiments:
[1] = Half life in CD1 male mouse at 50 mg/kg, po; assay type: ADME, organism-based; set-up: dose 50 mg/kg, route oral; settings: in vivo
Mycobacterium marinum [2] = assay: Antituberculosis activity against Mycobacterium marinum assessed as diameter of zone of inhibition at 100 mM incubated for 7 days by disk diffusion assay; assay type: functional; settings: 168 h, read-out: DIZ
Method in brief: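 Mm 1218R grown in 7H9-ADC (0.025% Tween 80) to OD600 0.35, diluted to OD600 0.04, spread on 7H10-OADC agar and air-dried 10 min. A 6 mm disk received 10 µl of 100 mM analog (in DMSO or water). Plates were incubated 7 days at 30 °C in 5% CO2 (legend: 32 °C), three plates per analog. The bacteria-free zone around the disk was measured.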

[3] = tested on: Mycobacterium tuberculosis; assay: Antituberculosis activity against Mycobacterium tuberculosis H37Rv assessed as growth inhibition after 72 hrs by liquid culture assay; assay type: functional, organism-based
Mycobacterium marinum [4] = assay: Antituberculosis activity against Mycobacterium marinum assessed as growth inhibition after 72 hrs by liquid culture assay; assay type: functional, organism-based
Method in brief: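 Mm 1218R grown in 7H9-ADC (0.025% Tween 80) to OD600 0.35, then diluted to OD600 0.04. Cultured 72 h with analog in DMSO at 0.780–100 µM (twofold steps), in duplicate, alongside no-drug and 1% DMSO vehicle controls. Mean ± SEM of three experiments.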

[5] = tested on: Mycobacterium tuberculosis; assay: Antituberculosis activity against Mycobacterium tuberculosis Beijing F2 assessed as growth inhibition after 72 hrs by liquid culture assay; assay type: functional, organism-based; settings: Beijing F2, 72 h
[6] = Tmax in CD1 male mouse at 50 mg/kg, po; assay type: ADME, organism-based; set-up: dose 50 mg/kg, route oral; settings: in vivo
[7] = Cmax in CD1 male mouse at 50 mg/kg, po; assay type: ADME, organism-based; set-up: dose 50 mg/kg, route oral; settings: in vivo
Mycobacterium marinum [8] = assay: Antituberculosis activity against rifampicin-resistant Mycobacterium marinum assessed as growth inhibition after 72 hrs by liquid culture assay; assay type: functional, organism-based
Method in brief: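 Rifampicin-resistant Mm 1218R^rifR cultured in 7H9-ADC broth with DMSO, rifampicin or analog at varied concentrations for 72 h. Growth read as OD600 and normalized to untreated culture; IC50 derived. Mean ± SEM of three experiments.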

[9] = tested on: Mycobacterium tuberculosis; assay: Antituberculosis activity against Mycobacterium tuberculosis H37Rv assessed as zone of inhibition at 100 mM incubated for 28 days by disk diffusion assay; assay type: functional, organism-based; settings: 672 h
Method in brief: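 Disk diffusion on Mtb H37Rv plates: disk loaded with 100 mM analog, plates incubated 28 days at 37 °C, then zone of inhibition measured.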

Mycobacterium marinum [10] = assay: Potentiation of antituberculosis activity against Mycobacterium marinum assessed as UBS-109-induced growth inhibition at 0.3 uM after 72 hrs by liquid culture assay; assay type: functional, organism-based
Method in brief: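 Mm cultured in 7H9-ADC broth with rifampicin (0.250–4 µg/mL) alone or combined with analog (6.250–100 µM), in duplicate, with no-drug and 1% DMSO controls. OD600 read after 72 h and normalized to vehicle. Combinations compared with each agent alone by nonparametric ANOVA. Mean ± SEM of three experiments.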

[11] = Half life in CD2F1 male mouse at 10 mg/kg, ip; assay type: ADME, organism-based; set-up: dose 10 mg/kg, route intraperitoneal; settings: in vivo
[12] = Cmax in CD2F1 male mouse at 10 mg/kg, ip; assay type: ADME, organism-based; set-up: dose 10 mg/kg, route intraperitoneal; settings: in vivo
[13] = Tmax in CD2F1 male mouse at 10 mg/kg, ip; assay type: ADME, organism-based; set-up: dose 10 mg/kg, route intraperitoneal; settings: in vivo
[14] = Tmax in CD2F1 male mouse at 10 mg/kg, po; assay type: ADME, organism-based; set-up: dose 10 mg/kg, route oral; settings: in vivo
[15] = Cmax in CD2F1 male mouse at 10 mg/kg, po; assay type: ADME, organism-based; set-up: dose 10 mg/kg, route oral; settings: in vivo
[16] = Half life in CD2F1 male mouse at 10 mg/kg, po; assay type: ADME, organism-based; set-up: dose 10 mg/kg, route oral; settings: in vivo
[17] = Tmax in Swiss Webster male mouse at 12.5 mg/kg, ip; assay type: ADME, organism-based; set-up: dose 12.5 mg/kg, route intraperitoneal; settings: in vivo
[18] = Half life in Swiss Webster male mouse at 12.5 mg/kg, ip; assay type: ADME, organism-based; set-up: dose 12.5 mg/kg, route intraperitoneal; settings: in vivo
[19] = Cmax in Swiss Webster male mouse at 12.5 mg/kg, ip; assay type: ADME, organism-based; set-up: dose 12.5 mg/kg, route intraperitoneal; settings: in vivo

## CN1C/C(=C\c2ccccn2)C(=O)/C(=C/c2ccccn2)C1
[1]
  half-life: 3.7 h
Mycobacterium marinum [2]
  zone of inhibition at 100000 µM: 5.7 mm
[3]
  pIC50: 5.00
Mycobacterium marinum [4]
  pIC50: 5.00
[5]
  pIC50: 4.70
[6]
  Tmax: 0.5 h
[7]
  Cmax: 131 ng/mL
Mycobacterium marinum [8]
  pIC50: 5.40
[9]
  pIC50: 5.40

## O=C1C(Cc2ccccn2)CNCC1Cc1ccccn1 (stereo unspecified)
Mycobacterium marinum [2]
  zone of inhibition at 100000 µM: 0 mm

## O=C1/C(=C/c2ccccn2)CNC[C@H]1Cc1ccccn1
Mycobacterium marinum [2]
  zone of inhibition at 100000 µM: 4.6 mm
Mycobacterium marinum [4]
  pIC50: 4.30

## CO[C@H]1/C=C/O[C@@]2(C)Oc3c(C)c(O)c4c(O)c(c(/C=N/N5CCN(C)CC5)c(O)c4c3C2=O)NC(=O)/C(C)=C\C=C\[C@H](C)[C@H](O)[C@@H](C)[C@@H](O)[C@@H](C)[C@H](OC(C)=O)[C@@H]1C
Mycobacterium marinum [10]
  Activity: inactive

## COC(=O)CCC(=O)N1C/C(=C\c2ccccc2F)C(=O)/C(=C/c2ccccc2F)C1
Mycobacterium marinum [2]
  zone of inhibition at 100000 µM: 1.8 mm

## O=C1/C(=C/c2ccccn2)CSC/C1=C\c1ccccn1
Mycobacterium marinum [2]
  zone of inhibition at 100000 µM: 2.7 mm

## O=C1/C(=C/c2ccccc2F)CNC/C1=C\c1ccccc1F
[11]
  half-life: 3.65 h
[12]
  Cmax: 259 ng/mL
Mycobacterium marinum [2]
  zone of inhibition at 100000 µM: 2.6 mm
[3]
  pIC50: 4.70
Mycobacterium marinum [4]
  pIC50: 4.60
[5]
  pIC50: 4.30
[13]
  Tmax: 3 min
[14]
  Tmax: 3 min
[15]
  Cmax: 275 ng/mL
[16]
  half-life: 2.95 h

## CN1C/C(=C\c2ccccc2F)C(=O)/C(=C/c2ccccc2F)C1
Mycobacterium marinum [2]
  zone of inhibition at 100000 µM: 1.4 mm

## O=C1/C(=C/c2ccccn2)CNC/C1=C\c1ccccn1
Mycobacterium marinum [2]
  zone of inhibition at 100000 µM: 4.7 mm
[17]
  Tmax: 0.25 h
[18]
  half-life: 2.2 h
[19]
  Cmax: 1070 ng/mL

## COc1cc(/C=C/C(=O)CC(=O)/C=C/c2ccc(O)c(OC)c2)ccc1O [CURCUMIN]
Mycobacterium marinum [2]
  zone of inhibition at 100000 µM: 1.1 mm
